We go through three molecules from ChEMBL document CHEMBL3526146, “In vitro and in vivo metabolism and pharmacokinetics of BMS-562086, a potent and orally bioavailable corticotropin-releasing factor-1 receptor antagonist” (Drug Metab Dispos, 2012).

In data set [1] the test system is Hepatocyte. Briefly: Detection of compound level in mouse hepatocytes treated with 25 uM of BMS-562086 after 3 hrs by HPLC analysis. The data set is classed as ADME, cell-based. The gist of the method:
(§1)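 Mouse, rat, dog, monkey and human hepatocytes (trypan blue viability checked) at 1.0×10^6 cells/ml in Krebs-Henseleit buffer were incubated with 25 µM compound, in duplicate. Conditions were 37°C, 95/5 O2/CO2, orbital shaking, 3 h. 7-Ethoxycoumarin and 7-hydroxycoumarin (100 µM) served as positive controls, with a cell-free negative control. Reactions were quenched with ice-cold acetonitrile, then sonicated and centrifuged; supernatants were analysed by LC/MS/MS.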

The test system of data set [2] is Hepatocyte. Briefly: Detection of compound level in rat hepatocytes treated with 25 uM of BMS-562086 after 3 hrs by HPLC analysis. Type of data set: ADME, cell-based. The gist of the method:
as §1

A short description of data set [3]: Detection of compound level in beagle dog hepatocytes treated with 25 uM of BMS-562086 after 3 hrs by HPLC analysis. Type of data set: ADME, cell-based, Canis lupus familiaris, Hepatocyte. The gist of the method: as §1
The nature of data set [4]: Detection of compound level in cynomolgus monkey cryopreserved hepatocytes treated with 25 uM of BMS-562086 after 3 hrs by HPLC analysis. The data set is classed as ADME, cell-based, Macaca fascicularis, Hepatocyte. The gist of the method:
as §1

Data set [5] deals with Hepatocyte. Kind of data set: Detection of compound level in human cryopreserved hepatocytes treated with 25 uM of BMS-562086 after 3 hrs by HPLC analysis. Type of data set: ADME, cell-based. The gist of the method:
as §1

Data set [6] in a line: Apparent permeability from apical to basolateral side in human Caco2 cells. The data set is classed as ADME, cell-based. The note with it: Caco-2. The gist of the method: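 Caco-2 cells (passage 50-60) were seeded at 60,000 cells/cm2 on polycarbonate Transwells and cultured 21-25 days. Transport buffer was HBSS with 2% DMA, pH 7.4. Compound was applied apically at 25 µM at 37°C. Only monolayers with TEER 400-500 Ω cm2 at start and end were used, with mannitol as an integrity probe. Papp = (dQ/dt)/(A×C0).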

A word on the Papp A→B: it is the apparent permeability from the apical to the basolateral side of a cell layer.

As for `O=c1ccc2ccc(O)cc2o1` [UMBELLIFERONE], the Drug metabolism result (in the data set on Hepatocyte [1]; in the data set with Hepatocyte [2]; in data set [3]; in data set [4]; in the data set on Hepatocyte [5]) was “metabolite_detected” throughout.

For the molecule `CCOc1ccc2ccc(=O)oc2c1`, the Drug metabolism result (in the data set on Hepatocyte [1]; in the data set with Hepatocyte [2]; in data set [3]; in data set [4]; in the data set on Hepatocyte [5]) was “metabolite_detected” throughout.

`OC[C@@H](O)[C@@H](O)[C@H](O)[C@H](O)CO` [MANNITOL]: in data set [6], the Papp A→B is 0.21 ×10⁻⁶ cm/s.
